Values belong to the compound of their own block, whether it stands above or below them.
Columns and labels:
Plasma [1] = assay: Drug level in Sprague-Dawley rat plasma treated with RM-5061 at 10 to 75 mg/kg administered via oral gavage qd for 28 consecutive days; type: ADME, organism-based; conditions: in vivo
Summary of the method: (§1)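 In a sub-acute study, Sprague-Dawley rats were dosed once daily for 28 consecutive days at 10, 30 or 75 mg/kg, given as a yellow suspension. There were four groups of up to 30 rats each (15M/15F) to assess systemic exposure.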

Canis familiaris = assay: Drug level in Beagle dog plasma treated with RM-5061 up to 25 mg/kg administered orally as gelatin capsule once daily for 28 days measured on day 1 and 29; type: ADME, organism-based, Canis lupus familiaris; conditions: in vivo, po, 672 h
Summary of the method: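 Beagle dogs received the drug orally in a single gelatin capsule at 5, 15 or 25 mg/kg once daily for 28 consecutive days in a sub-acute toxicity study assessing systemic exposure.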

Rattus norvegicus [2] = assay: Drug level in Sprague-Dawley rat treated with Nitazoxanide at 6 mg/kg, iv measured at 0.7 to 2.1 hrs post dose; type: ADME, organism-based; conditions: in vivo
Plasma [3] = assay: Elimination half life in Sprague-Dawley rat assessed as tizoxanide level in plasma at 10 to 75 mg/kg administered via oral gavage qd for 28 consecutive days; type: ADME, organism-based; conditions: in vivo; summary of the method: as §1
[4] = Oral bioavailability in human; type: ADME, organism-based; conditions: in vivo
[5] = Drug excretion in po dosed human urine; type: ADME, organism-based; conditions: read-out: Drug excretion
Rattus norvegicus [6] = assay: Tmax in female Sprague-Dawley rat assessed as tizoxanide-glucuronide level in plasma at 30 mg/kg, po administered as single dose; type: ADME, organism-based; conditions: in vivo
Summary of the method: (§2)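 Plasma tizoxanide and tizoxanide glucuronide were measured and PK parameters derived. AUCs were dose-corrected to 30 mg/kg for bioavailability.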

[7] = Drug excretion in po dosed human faeces; type: ADME, organism-based, Feces; conditions: read-out: Drug excretion
Rattus norvegicus [8] = assay: Cmax in Sprague-Dawley rat assessed as Tizoxanide level in plasma at 30 mg/kg, po administered as single dose; type: ADME, organism-based; parameters: dose 30 mg/kg, route oral; conditions: in vivo
Summary of the method: (§3)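 Rats in groups of three received one compound as a single oral dose (30 mg/kg) or a single intravenous injection (6 mg/kg), with four compounds studied separately. Serial blood samples were drawn at 5, 10, 15 and 30 min and at 1, 2, 4, 8, 23 and 24 h post-dose. Plasma parent drug and metabolites were quantified and PK parameters were derived.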

Rattus norvegicus [9] = assay: Cmax in Sprague-Dawley rat assessed as tizoxanide-glucuronide level in plasma at 30 mg/kg, po administered as single dose; type: ADME, organism-based; parameters: dose 30 mg/kg, route oral; conditions: in vivo; summary of the method: as §3
Rattus norvegicus [10] = assay: Tmax in male Sprague-Dawley rat assessed as tizoxanide-glucuronide level in plasma at 30 mg/kg, po administered as single dose; type: ADME, organism-based; conditions: in vivo; summary of the method: as §2
Rattus norvegicus [11] = assay: Tmax in male Sprague-Dawley rat assessed as Tizoxanide level in plasma at 30 mg/kg, po; type: ADME, organism-based; conditions: in vivo; summary of the method: as §2
Rattus norvegicus [12] = assay: AUC (0 to t) in male Sprague-Dawley rat assessed as Tizoxanide-glucuronide level in plasma at 6 mg/kg, iv administered as single dose; type: ADME, organism-based; conditions: in vivo; summary of the method: as §2
Rattus norvegicus [13] = assay: Cmax in Sprague-Dawley rat assessed as Tizoxanide level in plasma at 6 mg/kg, iv administered as single dose; type: ADME, organism-based; parameters: dose 6 mg/kg, route intravenous; conditions: in vivo; summary of the method: as §3
Rattus norvegicus [14] = assay: Tmax in male Sprague-Dawley rat assessed as Tizoxanide-glucuronide level in plasma at 6 mg/kg, iv administered as single dose; type: ADME, organism-based; conditions: in vivo; summary of the method: as §2
Rattus norvegicus [15] = assay: AUC (0 to t) in Sprague-Dawley rat assessed as Tizoxanide level at 30 mg/kg, po administered as single dose; type: ADME, organism-based; conditions: in vivo; summary of the method: as §2
Rattus norvegicus [16] = assay: AUC (0 to t) in Sprague-Dawley rat assessed as Tizoxanide level in plasma at 6 mg/kg, iv administered as single dose; type: ADME, organism-based; conditions: in vivo; summary of the method: as §2
Plasma [17] = assay: Drug metabolism in Sprague-Dawley rat assessed as tizoxanide-glucuronide formation in plasma at 30 mg/kg, po administered as single dose measured after 5 mins; type: ADME, organism-based; conditions: in vivo; summary of the method: as §2
Rattus norvegicus [18] = assay: Elimination half life in Sprague-Dawley rat assessed as Tizoxanide level in plasma at 6 mg/kg, iv administered as single dose; type: ADME, organism-based; conditions: in vivo; summary of the method: as §2
Rattus norvegicus [19] = assay: Tmax in female Sprague-Dawley rat assessed as Tizoxanide-glucuronide level in plasma at 6 mg/kg, iv administered as single dose; type: ADME, organism-based; conditions: in vivo; summary of the method: as §2
Rattus norvegicus [20] = assay: AUC (0 to t) in Sprague-Dawley rat assessed as tizoxanide-glucuronide level in plasma at 30 mg/kg, po administered as single dose; type: ADME, organism-based; conditions: in vivo; summary of the method: as §2
Rattus norvegicus [21] = assay: Cmax in Sprague-Dawley rat assessed as Tizoxanide-glucuronide level in plasma at 6 mg/kg, iv administered as single dose; type: ADME, organism-based; parameters: dose 6 mg/kg, route intravenous; conditions: in vivo; summary of the method: as §3
Rattus norvegicus [22] = assay: Tmax in female Sprague-Dawley rat assessed as Tizoxanide level in plasma at 30 mg/kg, po; type: ADME, organism-based; conditions: in vivo; summary of the method: as §2
[23] = Prodrug activation at room temperature after 3 weeks assessed as tizoxanide formation by NMR method
Rattus norvegicus [24] = assay: Drug level in Sprague-Dawley rat treated with RM5064 at 6.4 mg/kg, iv measured at 0.25 to 1 hrs post dose; type: ADME, organism-based; conditions: in vivo
Rattus norvegicus [25] = assay: Drug level in Sprague-Dawley rat treated with RM5038 at 6.4 mg/kg, iv measured at 0.25 to 1 hrs post dose; type: ADME, organism-based; conditions: in vivo

Drug metabolism (Plasma [1]): Metabolite_Detected
Drug metabolism (Canis familiaris): Metabolite_Detected
Drug metabolism (Rattus norvegicus [2]): Metabolite_Detected
beta t1/2 (Plasma [3]): 42 to 222 min
SMILES: O=C(Nc1ncc([N+](=O)[O-])s1)c1ccccc1O [TIZOXANIDE]

SMILES: CC(=O)Oc1ccccc1C(=O)Nc1ncc([N+](=O)[O-])s1 [NITAZOXANIDE]
bioavailability [4]: ≤ 30%
dose excreted [5]: 33%
Tmax (Rattus norvegicus [6]): 84 min
dose excreted [7]: 64%
Cmax (Rattus norvegicus [8]): 742 ng/mL
Cmax (Rattus norvegicus [9]): 4620 ng/mL
Tmax (Rattus norvegicus [10]): 42 min
Tmax (Rattus norvegicus [11]): 42 min
AUCt (Rattus norvegicus [12]): 6500 ng·h/mL
Cmax (Rattus norvegicus [13]): 20500 ng/mL
Tmax (Rattus norvegicus [14]): 24 min
AUCt (Rattus norvegicus [15]): 2040 ng·h/mL
AUCt (Rattus norvegicus [16]): 14100 ng·h/mL
Drug metabolism (Plasma [17]): Metabolite_Detected
beta t1/2 (Rattus norvegicus [18]): 12 min
Tmax (Rattus norvegicus [19]): 42 min
AUCt (Rattus norvegicus [20]): 15950 ng·h/mL
Cmax (Rattus norvegicus [21]): 11050 ng/mL
Tmax (Rattus norvegicus [22]): 126 min

SMILES: CC(C)[C@H](N)C(=O)Oc1ccccc1C(=O)Nc1ncc([N+](=O)[O-])s1
Drug metabolism [23]: 20%

Drug metabolism (Rattus norvegicus [24]): Metabolite_Detected
Drug metabolism (Rattus norvegicus [25]): Metabolite_Detected
SMILES: O=C(Nc1ncc(Cl)s1)c1ccccc1O

From ChEMBL document CHEMBL3997766, “Synthesis and pre-clinical studies of new amino-acid ester thiazolide prodrugs” (Eur J Med Chem, 2017)
